Rows were chosen to be rich in hits. Some 1.9% of all compounds tested hit in one or more screens of this group.
IDE inh: human IDE inhibitors in live cells, primary screen, fluorescence polarization, HEK cells, FAbetaB substrate; Insulin-degrading enzyme (Homo sapiens), P14735; FAbetaB cleavage; inhibition, % at 5.59 µM; hit rate 0.41% among 320,000; AID 434962, 2010;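 active means percent inhibition above the average of all tested compounds plus 3 SD, set per screening campaign, cut at about 16% in these data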;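 further: IDE supplied by intact live HEK cells; FP after avidin binding of uncleaved biotin substrate so inhibition keeps polarization high; 0% = DMSO wells and 100% = 60 µM reference IDE inhibitor Ii1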
Target sequence (P14735 whole entry, looked up): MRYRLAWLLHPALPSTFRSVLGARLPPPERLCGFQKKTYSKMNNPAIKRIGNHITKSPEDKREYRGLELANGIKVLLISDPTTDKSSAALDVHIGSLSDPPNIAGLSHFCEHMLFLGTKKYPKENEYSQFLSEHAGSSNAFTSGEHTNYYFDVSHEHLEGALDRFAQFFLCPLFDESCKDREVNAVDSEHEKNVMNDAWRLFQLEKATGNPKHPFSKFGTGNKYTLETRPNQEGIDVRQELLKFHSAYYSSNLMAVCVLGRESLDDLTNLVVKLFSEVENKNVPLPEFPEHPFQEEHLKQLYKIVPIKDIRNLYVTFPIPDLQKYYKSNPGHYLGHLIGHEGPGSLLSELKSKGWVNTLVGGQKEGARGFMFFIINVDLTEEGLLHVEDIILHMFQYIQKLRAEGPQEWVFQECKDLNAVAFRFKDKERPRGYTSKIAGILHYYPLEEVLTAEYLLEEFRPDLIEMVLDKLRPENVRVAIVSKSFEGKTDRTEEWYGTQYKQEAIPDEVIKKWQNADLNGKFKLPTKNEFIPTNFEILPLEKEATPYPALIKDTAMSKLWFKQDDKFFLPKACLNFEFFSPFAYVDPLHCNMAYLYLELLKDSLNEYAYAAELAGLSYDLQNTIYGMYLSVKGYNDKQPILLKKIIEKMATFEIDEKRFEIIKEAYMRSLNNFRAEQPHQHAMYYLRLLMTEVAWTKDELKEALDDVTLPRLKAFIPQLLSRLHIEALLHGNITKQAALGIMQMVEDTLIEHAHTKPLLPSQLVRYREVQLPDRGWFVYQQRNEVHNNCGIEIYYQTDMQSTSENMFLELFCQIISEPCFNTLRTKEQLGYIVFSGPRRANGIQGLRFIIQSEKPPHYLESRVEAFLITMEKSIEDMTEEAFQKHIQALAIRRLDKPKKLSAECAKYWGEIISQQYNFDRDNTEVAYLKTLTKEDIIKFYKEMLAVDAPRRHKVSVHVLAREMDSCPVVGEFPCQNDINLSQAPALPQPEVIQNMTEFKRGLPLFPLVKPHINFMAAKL
PHOSPHO1 block: PubChem AID 1565. Phosphoethanolamine/phosphocholine phosphatase (Homo sapiens), Q8TCT1. recombinant PHOSPHO1, absorbance phosphatase assay. inhibition, % at 13.3 µM. hit rate 1.1% among 290,000; in the data active means inhibition above about 60%
proCasp7 act: procaspase-7 activators, primary screen, counter-screen for procaspase-3 activator project, biochemical, absorbance, HTS, human; Caspase-7 (Homo sapiens), P55210; recombinant procaspase-7, Ac-DEVD-pNA absorbance 405 nm; D23A/D198A/D206A triple mutant, cannot self-cleave; scale: DMSO 0, 5 µM enzyme 100; activation, % at 8.5 µM; hit rate 0.093% among 330,000; AID 463210, 2010;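 active means percent activation above the screen-wide mean plus 3 SD, cut at about 25% in these data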
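Replicates: singlicate. Assay system: Procaspase-7 triple mutant (PC-7 D3A). Signal: 405 nm absorbance of p-nitroaniline. Times: 1 h preincubation, 2 h reaction. Buffer or medium: Zinc-free HEPES pH 7.4 with 300 mM NaCl, 0.01% Triton X-100. Also added: DEVD-pNA substrate. Benchmarks: DMSO wells as 0%, DMSO with 5 µM added PC-7 as 100%.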
IDE cell activ: human IDE activators in live cells, primary screen, fluorescence polarization, HEK cells, FAbeta-B substrate | activation, % at 5.96 µM | Insulin-degrading enzyme (Homo sapiens), P14735 | FAbeta-B cleavage; 0% vehicle, 100% cell-free pure enzyme wells | AID 493087, 2011 | hit rate 0.073% among 340,000;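 active means activation above the mean of all tested compounds plus 3 SD, set per screening campaign, cut at about 17% in these data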
UBC13 inh: UBC13 polyubiquitin chain formation inhibitors, primary screen, biochemical, TR-FRET, uHTS. Ubiquitin-conjugating enzyme E2 N (Homo sapiens), P61088. inhibition, % at 20 µM. hit rate 0.47% among 330,000. AID 485273, 2010; in the data active means inhibition above about 45%, passing the limit was not always enough
proCasp3 act: activators of human procaspase-3 D3A mutant, primary screen, biochemical, absorbance, PC-3 D3A mutant, single concentration | Caspase-3 (Homo sapiens), P42574 | recombinant procaspase-3 D3A, Ac-DEVD-pNA absorbance 405 nm | activation, % at 8.5 µM | hit rate 0.11% among 330,000 | AID 463141, 2010;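 active means activation above the mean of all tested compounds plus 3 SD, cut at about 21% in these data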;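 further: 0% = DMSO alone and 100% = DMSO wells spiked with extra 5 µM PC-3 D3A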
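Test system: Procaspase-3 D3A mutant; medium: Zinc-free HEPES/NaCl buffer with 0.01% Triton X-100 at pH 7.4; reagent: DEVD-pNA substrate; doses: one concentration, 8.5 µM nominal, 0.8% DMSO; times: 1 h preincubation plus 2 h reaction at 25 °C; signal: Epi-absorbance at 405 nm of released p-nitroaniline, 0 and 120 min; replicates: singlicate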
IDE cell inh cf: human IDE inhibitors in live cells, confirmation, fluorescence polarization, HEK cells, FAbetaB substrate; inhibition, % at 5.59 µM; shares compounds with IDE inh; hit rate 51% among 1,200; FAbetaB cleavage;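 active means mean inhibition across triplicate wells above the cutoff set by the earlier primary insulin-degrading enzyme screen, cut at about 16% in these data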;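 further: 0% = DMSO wells and 100% = 60 µM reference IDE inhibitor Ii1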
HEK293 tox: cytotoxicity in HEK cells, cytotoxicity control for IDE inhibitor project, cell-based, luminescence | shares compounds with IDE inh | HEK293 cytotoxicity, ATP luminescence | inhibition, % at 5.59 µM | hit rate 28% among 1,200; in the data active means inhibition above about 22%;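 further: 0% = vehicle wells and 100% = reference cytotoxic drug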
procasp7 triplic: procaspase-7 activators, counter-screen for procaspase-3 activator project, biochemical, absorbance, triplicate, human; activation, % at 8.5 µM; 210 tested, under 10 active; shares compounds with proCasp3 act; AID 488941, 2010; recombinant procaspase-7, Ac-DEVD-pNA absorbance; asp23/198/206-to-Ala mutant, cannot self-cleave;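 active means mean activation above a set limit taken from an earlier procaspase-7 screen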;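 further: 0% = DMSO wells and 100% = DMSO plus 5 µM procaspase-7 enzyme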
proCasp3 confirm: activators of human procaspase-3 D3A mutant, confirmation, biochemical, absorbance, PC-3 D3A mutant, triplicate; recombinant PC-3 D3A, Ac-DEVD-pNA absorbance 405 nm; 100% is higher-enzyme control; AID 488954, 2010; activation, % at 8.5 µM; shares compounds with proCasp3 act; hit rate 10% among 210;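 active means mean activation above a set limit carried over from the earlier primary screen, cut at about 22% in these data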
Casp3 UBC13 ctr: CASP3 inhibitor validation, counterassay for project on UBE2N polyubiquitination blockers, biochemical, one dose; shares compounds with UBC13 inh; Recombinant caspase-3, Caspase-Glo 3/7 luminescence, 60 min; inhibition, % at 20 µM; hit rate 4% among 1,400;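 active means mean inhibition across replicates above about 26%, limit read from the data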;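 further: plate controls were DMSO with caspase-3 for no effect and DMSO wells lacking enzyme for full effect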
UBC13 confirm: UBC13 polyubiquitination inhibitors, single-point retest, confirmation, biochemical, TR-FRET, single concentration. shares compounds with UBC13 inh. inhibition, % at 10 µM. hit rate 68% among 1,400; in the data active means inhibition above about 45%
* marks the source's active call; other numbers are inactive results; . = not tested or not shown.

SMILES | IDE inh | PHOSPHO1 block | proCasp7 act | IDE cell activ | UBC13 inh | proCasp3 act | procasp7 triplic | proCasp3 confirm | others
O=C(NNC(=O)c1nn(-c2ccc(F)cc2)ccc1=O)c1ccc(C(F)(F)F)cc1 | 4.5 | 18.9 | 6.8 | 8.3 | 70.0* | 0.3 | . | . | Casp3 UBC13 ctr=0.2;UBC13 confirm=86.4*
O=C(N/N=C/c1c(O)ccc2ccccc12)c1ccc(CO)nc1 | 26.6* | 19.1 | -3.4 | -27.4 | -11.0 | 3.5 | . | . | IDE cell inh cf=38.8*;HEK293 tox=73.4*
O=C(CSC1=NNC(c2ccccn2)S1)Nc1cccc(Cl)c1 (stereo unspecified) | 4.3 | -1.4 | -28.3 | . | -7.7 | -16.9 | . | .
Cc1cccc(NS(=O)(=O)c2nnc(NC(=O)C3CCCCC3)s2)c1 | 0.8 | 20.2 | 2.2 | 0.1 | -22.8 | -5.2 | . | .
O=C(NC1CCS(=O)(=O)C1)/C(=C\c1ccccc1)NC(=O)c1ccccc1 (stereo unspecified) | 0.6 | 3.5 | 4.0 | -1.4 | 8.5 | -1.0 | . | .
Cc1nn(CCC(=O)NNC(=S)Nc2ccc(Cl)cc2)c(C)c1[N+](=O)[O-] | 1.1 | -5.8 | -6.5 | -3.6 | -6.8 | -9.2 | . | .
O=C(N/N=C/c1ccc2c(c1)OCO2)C(=O)Nc1cccc(Cl)c1 | 0.0 | 31.0 | 6.9 | 0.9 | -0.1 | 5.6 | . | .
Cc1cc(/C=c2\sc3nc4ccccc4n3c2=O)c(C)n1-c1ccc(C(=O)O)cc1 | . | 6.2 | . | 0.8 | . | . | . | .
CCSc1nnc2n(N)c(=O)c3ccccc3n12 | . | -39.4 | . | . | . | . | . | .
COC(=O)CSc1ccc2nnc(-c3ccc(OC)c(OC)c3)n2n1 | 6.0 | -11.7 | 5.8 | 5.4 | 4.8 | 12.2 | . | .
CCc1cc2c(CN(C)Cc3ccccc3F)cc(=O)oc2cc1O | 2.4 | 26.9 | 21.1 | 2.0 | 10.6 | 46.4* | -22.1 | -15.8
O=C(CSc1nncn1-c1ccccc1F)NC1CC1 | 2.5 | . | -0.3 | 0.6 | 6.3 | 2.2 | . | .
COc1cc(/C=C2/SC(=Nc3ccc(O)cc3)NC2=O)ccc1O | 35.4* | 55.2 | -7.6 | -41.1 | 26.6 | -11.5 | . | . | IDE cell inh cf=59.5*;HEK293 tox=59.4*
O=C(N/N=C/c1ccc(O)cc1O)c1ccc(CN2C(=O)c3cccc4cccc2c34)cc1 | 25.7* | -41.1 | 24.4 | -26.6 | -0.3 | 23.4* | 11.8 | 20.7 | IDE cell inh cf=10.4;HEK293 tox=98.5*
CC(=O)NC(c1ccco1)c1cc(Cl)c2ccccc2c1O (stereo unspecified) | 35.8* | . | -25.8 | -7.5 | 47.1* | -17.0 | . | . | IDE cell inh cf=10.8;HEK293 tox=6.4;Casp3 UBC13 ctr=-1.9;UBC13 confirm=36.8
C=CCN1C(=O)C2(NC(=O)c3ccccc3N2)c2ccccc21 (stereo unspecified) | -4.7 | -7.1 | 0.0 | -0.2 | 12.0 | -6.7 | . | .
CCN1CCN(S(=O)(=O)c2ccc(OC)c(NC(=O)c3ccccc3F)c2)CC1 | 1.0 | . | -1.2 | 2.3 | -4.2 | 4.5 | . | .
Cc1nnc(Cn2cnc3c2c(=O)n(C)c(=O)n3C)o1 | -0.9 | 39.2 | 5.8 | -3.0 | 4.3 | -0.6 | . | .
O=C(NCC(c1ccco1)N1CCc2ccccc2C1)C(=O)Nc1ccccc1F (stereo unspecified) | -1.2 | . | 9.0 | 2.3 | 2.3 | -7.1 | . | .
Cc1ccccc1CCN(C(=O)c1csnn1)C(C(=O)NC1CCCC1)c1ccncc1 (stereo unspecified) | -1.7 | 3.0 | -0.1 | 5.3 | -4.0 | 1.2 | . | .
N#Cc1c2n(c3c(=O)[nH]cnc13)CCCC2 | 4.2 | 7.6 | -9.2 | 1.3 | 6.8 | 7.3 | . | .
O=C1CCC(=O)N1c1nc2n(n1)C(c1ccccc1)C=C(c1ccc(Br)cc1)N2 (stereo unspecified) | 6.1 | 18.5 | -9.4 | -8.6 | 0.7 | -3.9 | . | .
N#Cc1c(-c2ccccc2Cl)c2c([nH]c1=O)-c1ccccc1OC2 | -0.1 | 11.7 | 3.8 | -0.3 | 10.9 | 25.9* | -21.5 | -14.4
COc1cc2[nH]c3c(N4CCN(c5ccc(Cl)cc5)CC4)ncnc3c2cc1OC | 51.7* | 16.3 | 4.3 | -28.7 | 51.4* | 2.3 | . | . | IDE cell inh cf=27.2*;HEK293 tox=37.9*;Casp3 UBC13 ctr=1.9;UBC13 confirm=33.3
CC[n+]1c(/C=C/N(C)c2ccccc2)n(-c2ccccc2)c2ccc(-c3nc4ccccc4s3)cc21 | 56.7* | -154.8 | -33.2 | -29.1 | 83.7* | -78.6 | . | . | IDE cell inh cf=21.5*;HEK293 tox=118.2*;Casp3 UBC13 ctr=0.7;UBC13 confirm=98.0*
Cc1cc2nc(-c3ccccc3)cc(=O)n2[nH]1 | 0.4 | 28.8 | 2.8 | 8.2 | 12.9 | 22.7* | -0.2 | 2.6
N#Cc1cc(S(=O)(=O)c2ccc(Cl)cc2)c(N)[nH]c1=O | -4.7 | -16.9 | 21.0 | -0.7 | 15.0 | 23.1* | -20.2 | -14.8
O=C(NCCOc1ccccc1)C1CCC(=O)N(CCCN2CCOCC2)C1 (stereo unspecified) | 0.3 | 30.1 | -2.8 | 5.7 | 3.2 | 5.0 | . | .
CCOc1ccc(NC2=CC(=O)CCC2)cc1 | 3.3 | 6.5 | -9.1 | 0.6 | -3.3 | 4.2 | . | .
S=c1[nH]c2ccc(Cl)cc2[nH]1 | 6.1 | -3.3 | -4.2 | 1.4 | 5.9 | -13.8 | . | .

High-throughput results from PubChem.
